One block for each molecule: values may come before it.
Key:
Cerebrospinal fluid = test: Cmax in non-perfused Sprague-Dawley rat cerebrospinal fluid assessed as active metabolite oseltamivir carboxylate level at 30 mg/kg, iv; type: ADME, organism-based; set-up: dose 30 mg/kg, route intravenous; settings: in vivo, BLD = below limit of detection
Method in brief: (§1)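 Nonfasted adult rats received 30 mg/kg in aqueous 0.9% NaCl (pH 4.0) by slow tail-vein injection over 20–30 s. Groups were sampled at 5 min and 0.25, 0.5, 1, 2, 4 and 8 h, with 4–5 rats per time point, under terminal isoflurane. Blood was taken by heart puncture and CSF from the cisterna magna. Brains were homogenized either unperfused or after transcardial saline perfusion. Samples were assayed by LC-MS/MS, and pooled composite data were analyzed noncompartmentally.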

Plasma [1] = test: Terminal half life in perfused Sprague-Dawley rat plasma assessed as active metabolite oseltamivir carboxylate level at 30 mg/kg, iv; type: ADME, organism-based; set-up: dose 30 mg/kg, route intravenous; settings: in vivo
Method in brief: (§2)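 Nonfasted Sprague-Dawley rats given 30 mg/kg i.v. in 0.9% NaCl pH 4.0 by tail vein over 20–30 s. Terminal sampling under isoflurane at 5 min, 0.25, 0.5, 1, 2, 4 and 8 h (4–5 rats/time): plasma, CSF, and brain homogenate, with or without saline perfusion. LC-MS/MS. t1/2, Vss and ratios from noncompartmental analysis of pooled composite concentrations.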

Brain [2] = test: Cmax in perfused Sprague-Dawley rat brain assessed as active metabolite oseltamivir carboxylate level at 30 mg/kg, iv; type: ADME, organism-based; set-up: dose 30 mg/kg, route intravenous; settings: in vivo; method in brief: as §1
[3] = Ratio of drug level in brain to plasma in non-perfused Sprague-Dawley rat at 30 mg/kg, iv; type: ADME, organism-based; set-up: dose 30 mg/kg, route intravenous; settings: brain and plasma, read-out: BPR; method in brief: as §2
Plasma [4] = test: AUC (0 to 8 hrs) after iv dose in non-perfused Sprague-Dawley rat plasma assessed as active metabolite oseltamivir carboxylate level at 30 mg/kg; settings: in vivo
[5] = Cmax in non-perfused Sprague-Dawley rat brain at 30 mg/kg, iv after 0.25 hrs; type: ADME, organism-based; set-up: dose 30 mg/kg, route intravenous; method in brief: as §1
Plasma [6] = test: Cmax in perfused Sprague-Dawley rat plasma assessed as active metabolite oseltamivir carboxylate level at 30 mg/kg, iv; type: ADME, organism-based; set-up: dose 30 mg/kg, route intravenous; settings: in vivo; method in brief: as §1
[7] = Cmax ratio in cerebrospinal fluid to plasma in perfused Sprague-Dawley rat at 30 mg/kg, iv; type: ADME, organism-based, CSF/Plasma; set-up: dose 30 mg/kg, route intravenous; settings: cerebrospinal fluid and plasma; method in brief: as §1
Brain [8] = test: Cmax in non-perfused Sprague-Dawley rat brain assessed as active metabolite oseltamivir carboxylate level at 30 mg/kg, iv; type: ADME, organism-based; set-up: dose 30 mg/kg, route intravenous; settings: in vivo; method in brief: as §1
[9] = Cmax in perfused Sprague-Dawley rat brain at 30 mg/kg, iv after 0.25 hrs; type: ADME, organism-based; set-up: dose 30 mg/kg, route intravenous; method in brief: as §1
Brain [10] = test: Terminal half life in non-perfused Sprague-Dawley rat brain assessed as active metabolite oseltamivir carboxylate level at 30 mg/kg, iv; type: ADME, organism-based; set-up: dose 30 mg/kg, route intravenous; settings: in vivo; method in brief: as §2
[11] = Prodrug conversion in 42 days old male rat liver S9 fractions assessed as conversion of oseltamivir to oseltamivir carboxylate; type: ADME, subcellular, S9 fraction
Method in brief: (§3)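 Rat brain or liver S9 (9,000 × g supernatant; 1.0 mg protein) was incubated in triplicate with 10 µM 14C-oseltamivir (final) in 100 mM Tris-HCl pH 7.4 for 30 min at 37°C. Reactions were quenched with TCA-acetonitrile, and the fraction converted to OC was measured by radioflow HPLC with fractionation. Rate was calculated as (pmol/ml substrate × fraction hydrolyzed)/(mg protein/ml × time), minus the no-protein background.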

[12] = Prodrug conversion in 42 days old female rat liver S9 fractions assessed as paranitrophenol generation rate assessed per mg of protein per min; type: ADME, subcellular, S9 fraction
Method in brief: (§4)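 Control esterase activity was measured by incubating 100 µM p-nitrophenyl acetate (final) with 0.05 mg rat brain or liver S9 protein in 1.5 ml Tris-HCl pH 7.4 for 1 min at 37°C. Reactions were quenched with acetonitrile, and product was quantified by HPLC-UV against external standards. The no-protein blank rate was subtracted, and rate was expressed per mg protein per min.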

[13] = Prodrug conversion in 42 days old male rat brain S9 fractions assessed as oseltamivir carboxylate generation rate assessed per mg of protein per min; type: ADME, tissue-based; method in brief: as §3
[14] = Prodrug conversion in commercial liver S9 fractions assessed as paranitrophenol generation rate assessed per mg of protein per min; type: ADME, subcellular, Liver S9 fraction
[15] = Prodrug conversion in 42 days old female rat liver S9 fractions assessed as oseltamivir carboxylate generation rate assessed per mg of protein per min; type: ADME, subcellular, S9 fraction; method in brief: as §3
[16] = Prodrug conversion in 42 days old male rat brain S9 fractions assessed as paranitrophenol generation rate assessed per mg of protein per min; type: ADME, tissue-based; method in brief: as §4
[17] = Prodrug conversion in 7 days old female rat liver S9 fractions assessed as conversion of oseltamivir to oseltamivir carboxylate; type: ADME, subcellular, S9 fraction
Method in brief: (§5)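 S9 from brain or liver (rat S9 made by homogenizing tissue in ~4 ml Tris-sucrose buffer per g, supernatant after 9,000 × g at 10°C; pooled human brain and liver S9 also used), protein by bicinchoninic acid assay. Oseltamivir: triplicate, 10 μM 14C-oseltamivir final, 1.0 mg S9 protein, 100 mM Tris-HCl pH 7.4, 30 min at 37°C, quenched with TCA-acetonitrile.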

[18] = Prodrug conversion in commercial brain S9 fractions assessed as conversion of oseltamivir to oseltamivir carboxylate; type: ADME; method in brief: as §5
[19] = Prodrug conversion in 7 days old female rat brain S9 fractions assessed as conversion of oseltamivir to oseltamivir carboxylate; type: ADME, tissue-based; method in brief: as §5
[20] = AUC (0 to infinity) ratio in brain to plasma in non-perfused Sprague-Dawley rat at 30 mg/kg, iv; type: ADME, organism-based; set-up: dose 30 mg/kg, route intravenous; settings: brain and plasma, read-out: Ratio AUC; method in brief: as §1
[21] = Prodrug conversion in 7 days old male rat liver S9 fractions assessed as paranitrophenol generation rate assessed per mg of protein per min; type: ADME, subcellular, S9 fraction
MDR1 (P-gp, ABCB1) = MDR1 (P-gp, ABCB1) (Homo sapiens, UniProt P08183); test: Activity of human MDR1-mediated permeability from apical to basolateral side in pig LLC-PK1 cells in presence of P-gp inhibitor elacridar; type: cell-based; settings: LLC-PK1, with elacridar (concentration not stated), read-out: permeability
Method in brief: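 P-gp-transfected LLC-PK1 monolayers received [14C]oseltamivir (0.1–10 mM) plus Lucifer yellow on the apical or basolateral donor side, with or without 1 µM elacridar. Incubation was at 37°C under 5% CO2. The acceptor side was sampled at 0.5–3 h and counted by scintillation. Pe was taken from the 3 h point, without correction for marker flux. Three inserts were used per condition and averaged.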

[22] = Prodrug conversion in 7 days old female rat liver S9 fractions assessed as oseltamivir carboxylate generation rate assessed per mg of protein per min; type: ADME, subcellular, S9 fraction; method in brief: as §5
[23] = Prodrug conversion in 7 days old male rat brain S9 fractions assessed as conversion of oseltamivir to oseltamivir carboxylate; type: ADME, tissue-based; method in brief: as §5
[24] = Prodrug conversion in 42 days old female rat brain S9 fractions assessed as paranitrophenol generation rate assessed per mg of protein per min; type: ADME, tissue-based; method in brief: as §4
[25] = Prodrug conversion in 42 days old male rat brain S9 fractions assessed as conversion of oseltamivir to oseltamivir carboxylate; type: ADME, subcellular, S9 fraction; method in brief: as §3
[26] = Prodrug conversion in 42 days old female rat brain S9 fractions assessed as oseltamivir carboxylate generation rate assessed per mg of protein per min; type: ADME, tissue-based; method in brief: as §3
[27] = Prodrug conversion in 7 days old male rat brain S9 fractions assessed as paranitrophenol generation rate assessed per mg of protein per min; type: ADME, tissue-based
[28] = Prodrug conversion in 7 days old female rat brain S9 fractions assessed as oseltamivir carboxylate generation rate assessed per mg of protein per min; type: ADME, tissue-based; method in brief: as §5
[29] = Clearance in Sprague-Dawley rat at 30 mg/kg, iv; type: ADME, organism-based; set-up: dose 30 mg/kg, route intravenous; settings: in vivo; method in brief: as §1
[30] = Prodrug conversion in 7 days old male rat liver S9 fractions assessed as conversion of oseltamivir to oseltamivir carboxylate; type: ADME, subcellular, S9 fraction; method in brief: as §5

MDR1 (P-gp, ABCB1), sequence (P08183 whole entry): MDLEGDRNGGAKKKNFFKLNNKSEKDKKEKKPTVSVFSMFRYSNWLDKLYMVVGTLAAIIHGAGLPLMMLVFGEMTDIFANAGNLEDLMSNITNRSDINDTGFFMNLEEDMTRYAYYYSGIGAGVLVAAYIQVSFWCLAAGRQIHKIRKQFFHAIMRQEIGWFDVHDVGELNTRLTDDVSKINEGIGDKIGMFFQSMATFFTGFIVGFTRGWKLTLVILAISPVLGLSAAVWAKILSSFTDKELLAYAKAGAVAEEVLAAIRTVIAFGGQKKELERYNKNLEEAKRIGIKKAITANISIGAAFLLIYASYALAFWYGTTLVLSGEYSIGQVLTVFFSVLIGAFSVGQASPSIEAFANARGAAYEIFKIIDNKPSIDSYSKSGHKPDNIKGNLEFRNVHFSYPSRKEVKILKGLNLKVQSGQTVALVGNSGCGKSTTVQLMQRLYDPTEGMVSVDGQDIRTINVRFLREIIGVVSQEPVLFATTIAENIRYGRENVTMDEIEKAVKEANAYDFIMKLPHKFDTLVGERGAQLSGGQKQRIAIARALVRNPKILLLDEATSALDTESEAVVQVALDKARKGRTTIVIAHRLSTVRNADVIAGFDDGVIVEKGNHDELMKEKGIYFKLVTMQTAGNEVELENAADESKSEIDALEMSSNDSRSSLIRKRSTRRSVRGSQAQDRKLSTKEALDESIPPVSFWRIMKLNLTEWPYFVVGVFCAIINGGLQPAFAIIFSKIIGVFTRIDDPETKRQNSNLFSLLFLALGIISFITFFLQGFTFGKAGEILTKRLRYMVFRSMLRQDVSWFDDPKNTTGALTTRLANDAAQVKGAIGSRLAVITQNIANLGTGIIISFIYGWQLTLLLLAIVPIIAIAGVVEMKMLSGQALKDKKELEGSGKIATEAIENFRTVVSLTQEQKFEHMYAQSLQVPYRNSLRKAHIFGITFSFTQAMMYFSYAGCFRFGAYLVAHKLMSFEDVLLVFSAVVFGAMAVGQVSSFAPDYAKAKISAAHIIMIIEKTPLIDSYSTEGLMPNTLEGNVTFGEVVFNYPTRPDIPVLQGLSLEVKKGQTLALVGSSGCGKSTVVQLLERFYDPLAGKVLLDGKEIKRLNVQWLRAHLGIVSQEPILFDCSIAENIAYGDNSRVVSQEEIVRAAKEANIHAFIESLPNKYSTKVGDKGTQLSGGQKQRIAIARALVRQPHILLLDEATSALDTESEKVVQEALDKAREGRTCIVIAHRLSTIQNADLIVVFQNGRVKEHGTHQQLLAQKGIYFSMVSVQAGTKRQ

Cmax (Cerebrospinal fluid): BLD
beta t1/2 (Plasma [1]): 1.71 h
Cmax (Brain [2]): 75.5 ng/g
Kp [3]: 0.02
AUC (Plasma [4]): 13600
Cmax [5]: 164 ng/g
Cmax (Plasma [6]): 6.3 µg/mL
Kp [7]: 0.003
Cmax (Brain [8]): 164 ng/g
Cmax [9]: 75.5 ng/g
beta t1/2 (Brain [10]): 0.508 h
SMILES: CCC(CC)O[C@@H]1C=C(C(=O)O)C[C@H](N)[C@H]1NC(C)=O [OSELTAMIVIR CARBOXYLATE]

Activity [11]: 0.63%
Activity [12]: 1001 nmol
Activity [13]: 0.52 pmol/s
Activity [14]: 482 nmol
Activity [15]: 1.37 pmol/s
Activity [16]: 112 nmol
Activity [17]: 0.1%
Activity [18]: 0.1%
Activity [19]: < 0.06%
Kp [20]: 0.24
Activity [21]: 467 nmol
Papp A→B (MDR1 (P-gp, ABCB1)): 38.9 nm/s
Activity [22]: 0.34 pmol/s
Activity [23]: < 0.06%
Activity [24]: 70 nmol
Activity [25]: 0.16%
Activity [26]: 0.6 pmol/min/mg
Activity [27]: 80 nmol
Activity [28]: < 0.2 pmol/s
clearance [29]: 5.63 L/h/kg
Activity [30]: 0.1%
SMILES: CCOC(=O)C1=C[C@@H](OC(CC)CC)[C@H](NC(C)=O)[C@@H](N)C1 [OSELTAMIVIR]

Source: ChEMBL document CHEMBL1687750, “Nonclinical pharmacokinetics of oseltamivir and oseltamivir carboxylate in the central nervous system” (Antimicrob Agents Chemother, 2009)
